The source made the active and inactive calls. The rule behind the calls is not given here.

For test [1], the target named is T1, Diacylglycerol lipase-alpha (Homo sapiens) (UniProt Q9Y4D2).
T1 sequence (whole entry): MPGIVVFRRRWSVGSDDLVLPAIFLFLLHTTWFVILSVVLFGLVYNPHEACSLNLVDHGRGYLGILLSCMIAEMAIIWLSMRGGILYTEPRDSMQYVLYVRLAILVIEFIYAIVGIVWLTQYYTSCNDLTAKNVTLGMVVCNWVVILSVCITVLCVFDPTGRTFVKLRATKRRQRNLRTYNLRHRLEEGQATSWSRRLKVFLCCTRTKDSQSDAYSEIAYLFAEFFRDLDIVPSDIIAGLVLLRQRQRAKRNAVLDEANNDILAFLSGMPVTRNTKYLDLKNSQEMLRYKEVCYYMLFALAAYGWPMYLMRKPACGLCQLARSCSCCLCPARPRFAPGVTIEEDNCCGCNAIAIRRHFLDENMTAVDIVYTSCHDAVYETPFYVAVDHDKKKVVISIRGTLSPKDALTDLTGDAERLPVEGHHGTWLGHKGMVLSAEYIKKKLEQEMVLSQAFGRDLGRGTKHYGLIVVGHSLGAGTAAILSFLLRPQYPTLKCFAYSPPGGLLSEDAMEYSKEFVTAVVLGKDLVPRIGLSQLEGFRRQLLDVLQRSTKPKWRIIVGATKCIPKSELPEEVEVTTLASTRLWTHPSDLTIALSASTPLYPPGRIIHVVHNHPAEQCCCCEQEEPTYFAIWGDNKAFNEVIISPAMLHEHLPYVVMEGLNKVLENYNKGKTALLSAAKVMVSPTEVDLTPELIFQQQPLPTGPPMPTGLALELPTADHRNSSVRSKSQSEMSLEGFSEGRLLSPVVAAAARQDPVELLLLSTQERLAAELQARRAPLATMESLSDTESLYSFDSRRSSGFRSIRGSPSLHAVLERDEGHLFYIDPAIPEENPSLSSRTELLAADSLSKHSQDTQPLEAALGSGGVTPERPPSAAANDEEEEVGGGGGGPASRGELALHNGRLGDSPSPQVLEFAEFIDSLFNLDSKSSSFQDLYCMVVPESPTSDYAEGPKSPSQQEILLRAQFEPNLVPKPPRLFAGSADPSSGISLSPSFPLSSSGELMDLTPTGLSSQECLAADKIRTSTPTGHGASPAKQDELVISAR
Put plainly: Inhibition of human DAGLalpha expressed in HEK293T cell membrane using [14C]SAG substrate at 10 uM in presence of 0.05% Triton X-100 by […]. In kind it is cell-based. Particulars: HEK-293T.

Test [2] has as its target T2, Diacylglycerol lipase-alpha (Mus musculus) (UniProt Q6WQJ1).
T2 sequence (whole entry): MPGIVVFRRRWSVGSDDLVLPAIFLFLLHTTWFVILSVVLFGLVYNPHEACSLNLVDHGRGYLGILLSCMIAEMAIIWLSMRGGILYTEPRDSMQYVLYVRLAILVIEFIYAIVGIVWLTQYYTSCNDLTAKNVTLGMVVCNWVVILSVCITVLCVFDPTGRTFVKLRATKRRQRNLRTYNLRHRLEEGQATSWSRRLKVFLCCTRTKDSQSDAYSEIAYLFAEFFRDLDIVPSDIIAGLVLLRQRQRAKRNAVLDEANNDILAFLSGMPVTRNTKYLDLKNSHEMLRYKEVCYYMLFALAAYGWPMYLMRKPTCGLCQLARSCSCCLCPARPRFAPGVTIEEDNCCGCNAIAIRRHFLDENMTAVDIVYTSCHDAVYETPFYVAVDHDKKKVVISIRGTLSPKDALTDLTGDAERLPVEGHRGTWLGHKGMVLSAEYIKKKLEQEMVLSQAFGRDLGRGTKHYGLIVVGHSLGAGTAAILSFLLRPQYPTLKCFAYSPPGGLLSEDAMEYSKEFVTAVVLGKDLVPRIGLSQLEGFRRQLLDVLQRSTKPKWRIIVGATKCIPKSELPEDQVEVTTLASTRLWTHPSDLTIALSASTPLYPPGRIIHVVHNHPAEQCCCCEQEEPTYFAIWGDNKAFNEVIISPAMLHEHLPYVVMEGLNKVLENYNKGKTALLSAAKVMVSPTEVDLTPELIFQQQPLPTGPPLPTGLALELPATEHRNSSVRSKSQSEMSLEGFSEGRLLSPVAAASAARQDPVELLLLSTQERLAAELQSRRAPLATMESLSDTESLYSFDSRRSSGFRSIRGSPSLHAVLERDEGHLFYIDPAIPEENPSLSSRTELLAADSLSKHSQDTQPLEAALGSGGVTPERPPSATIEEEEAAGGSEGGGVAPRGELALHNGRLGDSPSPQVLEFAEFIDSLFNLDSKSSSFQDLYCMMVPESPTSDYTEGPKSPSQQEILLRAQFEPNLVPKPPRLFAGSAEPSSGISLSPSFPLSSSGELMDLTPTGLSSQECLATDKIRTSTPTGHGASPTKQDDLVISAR
Put plainly: Inhibition of mouse DAGLalpha expressed in HEK293T cell membrane using [14C]SAG substrate at 10000 nM by scintillation counting based radio-TLC assay. In kind it is cell membranes. Particulars: HEK-293T.

Test [3] addresses T3, Monoglyceride lipase (Homo sapiens) (UniProt Q99685).
T3 sequence (whole entry): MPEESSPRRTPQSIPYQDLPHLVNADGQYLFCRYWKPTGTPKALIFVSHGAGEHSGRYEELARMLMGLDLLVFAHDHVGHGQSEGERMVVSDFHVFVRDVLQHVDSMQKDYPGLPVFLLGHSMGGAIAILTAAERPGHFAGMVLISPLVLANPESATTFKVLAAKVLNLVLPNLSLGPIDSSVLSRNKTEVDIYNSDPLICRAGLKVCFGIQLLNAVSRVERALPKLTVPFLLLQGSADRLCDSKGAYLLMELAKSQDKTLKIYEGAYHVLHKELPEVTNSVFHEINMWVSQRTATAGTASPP
Put plainly: Inhibition of human N-terminal histidine tagged full length MAGL expressed in Escherichia coli at 10 uM by coumarin ester substrate fluorescence assay.

A further test deals with Bacteria. Briefly: Inhibition of bacterial lipoprotein lipase at 10 uM by FRET assay.
Test [4] addresses T2, Diacylglycerol lipase-alpha (Mus musculus). Briefly: Inhibition of mouse DAGLalpha expressed in HEK293T cell membrane using [14C]SAG substrate at 100 nM by scintillation counting based radio-TLC assay. Format: cell membranes. Particulars: HEK-293T. In outline: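 mDAGLα radio-TLC using 8.8 μg membrane protein in 50 mM Tris pH 7.4 with 10 mM CaCl2. Inhibitor tested at 10 nM–10 μM, preincubated 15 min at 37 °C. [14C]SAG 20 μM final for 20 min at 37 °C. CHCl3/MeOH quench, silica TLC, phosphorimaging. Activity = labelled 2-AG+AA over total label. n=1–2.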

Test [5] shares this target. Put plainly: Inhibition of mouse DAGLalpha expressed in HEK293T cell membrane using [14C]SAG substrate at 1000 nM by scintillation counting based radio-TLC assay. In kind it is cell membranes. Particulars: HEK-293T.
Test [6] addresses T1, Diacylglycerol lipase-alpha (Homo sapiens). Put plainly: Inhibition of human DAGLalpha expressed in HEK293T cell membrane using [14C]SAG substrate at 10 uM in detergent free solution by […]. In kind it is cell-based. Particulars: HEK-293T.
The target is the same in test [7]. Put plainly: Inhibition of human DAGLalpha expressed in HEK293T cell membrane using [14C]SAG substrate at 10 uM in detergent free solution by scintillation counting based radio-TLC assay. Particulars: HEK-293T.

On to `CCCCCCCCCCC[C@@H](C[C@@H]1OC(=O)[C@H]1CCCCCC)OC(=O)[C@@H](NC=O)[C@@H](C)CC`, for which the inhibition in test [1] amounted to 99%; in test [2] it was 96%; in test [3], 16%; in the test on Bacteria it was 84%; in test [4], 80%; in test [5] it was 96%. The inhibition in test [6] stood at 92%.

As for `O=C(Oc1ccc([N+](=O)[O-])cc1)N1CCC(C(O)(c2ccc3c(c2)OCO3)c2ccc3c(c2)OCO3)CC1`, the inhibition in test [2] was determined as 3%; in test [3] it was 100%; with Bacteria, 36%; in test [6], 59%. The inhibition result in test [7] was “inactive”.

With `CCCCCCCCCCC[C@@H](C[C@@H]1OC(=O)[C@H]1CCCCCC)OC(=O)[C@H](NC=O)[C@@H](C)CC`, the inhibition amounted to 98% in test [1]; 90% in test [2]; 42% in test [3]; 68% in the test on Bacteria; 51% in test [4]; 75% in test [5]. Also, the inhibition in test [6] amounted to 90%.

Turning to `CCCCCCCCCCC[C@@H](C[C@@H]1OC(=O)[C@H]1CCCCCC)OC(=O)[C@H](NC=O)[C@H](C)CC`, the inhibition in test [1] turned out to be 98%; in test [2], 85%; in test [3], 39%; in the test on Bacteria it was 86%; in test [4] it was 29%; in test [5] it was 69%. In test [6], the inhibition worked out at 90%.

`CCCCCCCCCCC[C@@H](C[C@@H]1OC(=O)[C@H]1CCCCCC)OC(=O)[C@H](CC)NC=O`: the inhibition in test [1] stood at 100%; in test [2], 100%; in test [3], 45%; in the test with Bacteria it was 80%; in test [4], 68%; in test [5], 96%. The compound further yielded an inhibition in test [6] of 93%.

Consider `CCCCCCCCCCC[C@@H](C[C@@H]1OC(=O)[C@H]1CCCCCC)OC(=O)[C@H](CC(C)C)NC=O` [ORLISTAT], for which the values for the inhibition in test [3], in test [7] and in test [4] were 47%, 100% and 72%, respectively.

Regarding `CCCCCCCCCCC[C@@H](C[C@@H]1OC(=O)[C@H]1CCCCCC)OC(=O)[C@@H](NC=O)[C@H](C)CC`, the inhibition came out at 99% in test [1]; 100% in test [2]; 1% in test [3]; 61% in the test on Bacteria; 61% in test [4]; 88% in test [5]. This compound also gave an inhibition in test [6] of 92%.

The inhibition is the relative decrease from the control value, in per cent.

Source of the values: ChEMBL document CHEMBL2169869, “Assay and inhibition of diacylglycerol lipase activity” (Bioorg Med Chem Lett, 2012).
